Test results reported in PubChem BioAssay AID617 (SRMLSC, 2007).

System: E. coli BW25113 ΔtolC growth inhibition, OD615
Experiment: growth inhibitors of E. coli tolC mutant, dose response, strain BW25113 ΔtolC::kan (AID 617)
Procedure, shortened: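 system = E. coli BW25113 tolC deletion strain (ΔtolC::kan), whole bacterial cells | technique = optical density (absorbance) at 615 nm | dosing = compounds in serially diluted dose-response series | times = bacterial growth with compound for 20 h, 37 °C | evaluation = growth-inhibition IC50 from four-parameter logistic curve, bounds set to 0% and 100%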

Compound | IC50
CCOC(=O)c1cc2c(ccn2C)n1Cc1ccccc1C | 27.3 µM
COc1ccc(OCC(O)CNc2ccc(Br)cc2)cc1 (configuration not stated) | 12.7 µM
CCOC(=O)c1c(CN2CCOCC2)n(-c2ccccc2)c2ccc(O)cc12 | 18.3 µM
CCCn1nnc(NC(=O)COc2ccc(C3CCCCC3)cc2)n1 | 9.4 µM
Cc1cccc(S(=O)(=O)C(C#N)c2nc3ccccc3nc2N2CC(C)OC(C)C2)c1 (configuration not stated) | 14.4 µM
Cc1ccc(C(c2nnnn2CCc2ccccc2)N2CCSCC2)cc1 (configuration not stated) | 30.9 µM
O=C1CC(O)(C(F)(F)F)Oc2c1ccc1ccccc21 (configuration not stated) | 1.19 µM
Cc1noc(NS(=O)(=O)c2ccc(NC(=O)Nc3ccc(Cl)c(Cl)c3)cc2)c1C | 4.51 µM
CCC(c1nnnn1C1CCCCC1)N(Cc1ccco1)Cc1cc2ccc(OC)cc2[nH]c1=O (configuration not stated) | 13.3 µM
Cc1nc2ccc(C(C(F)(F)F)(C(F)(F)F)C(F)(F)F)cc2[nH]1 | 33.4 µM
N/C(=N/O)c1nc(N2CCCC2)nc(N(c2ccccc2)c2ccccc2)n1 | 10.9 µM
CCCCCC/C(=N/O)c1ccccn1 | 3.15 µM
CC(C)(C)c1[nH]nc2c1C(Cc1ccccc1)C(C#N)=C(N)O2 (configuration not stated) | 31.7 µM
COc1ccc(C(C)(C)C)cc1NC(=O)Nc1ccc2c(c1)OCO2 | 5.28 µM
Cc1ccccc1-c1nnc(SCc2ccccc2F)o1 | 25.8 µM
CCOC(=O)c1cnc(-n2nc(C)cc2C)nc1NC(C)c1ccccc1 (configuration not stated) | 2.76 µM
CC(C)Cn1c(=O)c(C(=O)Nc2ccncc2)c(O)c2ccccc21 | 3.34 µM
Brc1ccccc1Cn1c(-c2cncs2)nc2ccccc21 | 10.6 µM
CCOc1ccc(S(=O)(=O)Nc2cccc(Cl)c2)cc1 | 4.98 µM
Fc1ccc(CNc2nc(-c3ccco3)cc(C(F)(F)F)n2)cc1 | 13.9 µM
CC(C)C(C(=O)NCc1ccco1)N(C(=O)CNS(=O)(=O)c1ccc(Cl)cc1)C1CCCC1 (configuration not stated) | 24.8 µM
CC(C)COC(=O)NCCOC(=O)Nc1cccc(Cl)c1 | 19.6 µM
O=S(=O)(Nc1ccc(S(=O)(=O)N2CCCCC2)cc1)c1ccc(Br)s1 | 4.39 µM

Compound | IC50
COc1ccccc1-c1noc(CCC(=O)Nc2cccc(C(F)(F)F)c2)n1 | 15.9 µM
COc1ccc(CCN2C(=O)c3[nH]nc(-c4ccccc4O)c3C2c2ccc(C)cc2)cc1OC (configuration not stated) | 13.8 µM
C=C(C)COc1ccc(-c2ncncc2Oc2ccc(OC)cc2)c(O)c1 | 14 µM
O=C(Nc1ccc2oc(Cc3ccc(Cl)cc3)nc2c1)c1cccnc1 | 53.9 µM
CCCn1nnnc1NC(=O)CSc1ccc(Cl)cc1 | 4.21 µM
CC1Cc2cc(-c3csc(NC(=O)Cc4cccs4)n3)ccc2N1S(C)(=O)=O (configuration not stated) | 15.3 µM
N#CC(C#N)=c1ccc2c(c1)N1C3=C(CCCC3)CC3CCCCC31N=2 (configuration not stated) | 75.6 µM
COCc1nnc(NC(=O)c2ccc(S(=O)(=O)N3CCCCCC3)cc2)o1 | 7.62 µM
CC1CCCCN1C(=O)CSc1nc(C2CC2)nc2c1cnn2-c1ccccc1 (configuration not stated) | 12.3 µM
C=CCN(CC=C)S(=O)(=O)c1ccc2nc(NC(=O)C(C)C)sc2c1 | 6.66 µM
COC(=O)c1ccc(C2c3c(n[nH]c3C)C(=O)N2c2ccc(C)cc2)cc1 (configuration not stated) | 4.38 µM
Cc1ccc(O)c(-c2cc3ccccc3[nH]2)c1 | 11.7 µM
c1ccc(-c2csc(N3CCN(c4ccccn4)CC3)n2)cc1 | 8.99 µM
Cc1cc(N2CCCCC2)nc(SCc2ccc(C#N)cc2)n1 | 12.1 µM
CCCc1nc(SC2CCCC2)c2c(=O)n(C)c(=O)n(C)c2n1 | 13.6 µM
CCCCOc1[nH]c2nc(-c3ccco3)n(Cc3ccco3)c(=N)c2c1C#N | 12 µM
CCc1ccccc1N(C)C(=O)CCc1nc(-c2ccc(C)cc2)no1 | 13.8 µM
Cc1ccc(Cn2ncn3c(cc4ccccc43)c2=O)cc1 | 14.1 µM
O=S(=O)(Nc1nc2ccccc2nc1NCc1ccco1)c1ccc(Cl)cc1 | 4.77 µM
CC(C)N(Cc1nc(-c2ccccc2)no1)C(=O)c1ccc(Cl)cc1 | 19.5 µM
COc1ccc(-c2cc(C(=O)N3CC4(C)CC3CC(C)(C)C4)no2)cc1OC (configuration not stated) | 14.1 µM
c1ccc(Nc2nc(-c3cccs3)cs2)nc1 | 12.9 µM
CC1=C(C(=O)OC(C)C)C(c2c[nH]c3ccccc23)n2ncnc2N1 (configuration not stated) | 6.11 µM

Compound | IC50
CC1=CCC(COC(=O)Nc2ccccc2)CC1 (configuration not stated) | 26.8 µM
COc1ccc(-c2noc(CCC(=O)N(C)c3cccc(C)c3)n2)cc1 | 22.7 µM
c1ccc(CCc2ccccc2-c2nc(-c3cccnc3)no2)cc1 | 11.9 µM
O=C(CCSc1nc(-c2ccco2)cc(C(F)(F)F)n1)N1CCCc2ccccc21 | 9.2 µM
Clc1ccc(Cn2ncc3c(NCc4ccco4)ncnc32)c(Cl)c1 | 53.4 µM
COc1ccc(S(=O)(=O)n2cnc3cc(C)c(C)cc32)cc1C | 13.6 µM
CCSc1nnc(NC(=O)c2cccc(OCc3c(C)noc3C)c2)s1 | 10.8 µM
CCc1nc2ccccc2c(=O)n1NC(=O)c1c(O)c2cccc3c2n(c1=O)CCC3 | 12.2 µM
O=C(Nc1cccc(Cl)c1)N(CCN1CCOCC1)Cc1cccc(Cl)c1 | 6.44 µM
CC1=C(C(=O)OC2CCCCCC2)C(c2ccc(C)o2)C2=C(CCCC2=O)N1 (configuration not stated) | 6.35 µM
CCCCN1C(=O)NC(=O)C2(Cc3c(nc4c(C)cccn4c3=O)N3CCc4ccccc4C32)C1=O (configuration not stated) | 3.2 µM
CC1CCN(c2nc3ccccc3nc2C(C#N)S(=O)(=O)c2ccccc2)CC1 (configuration not stated) | 9.39 µM
CCCCN(CCCC)C(=O)CSc1nnc(-c2cc(OC)c(OC)c(OC)c2)o1 | 27.7 µM
O=C(O)CCCC(=O)N1CCc2cc(S(=O)(=O)N3CCc4ccccc43)ccc21 | 10.7 µM
CCOC(=O)c1ccccc1NC(=O)c1c(F)c(F)c(F)c(F)c1F | 23 µM
Oc1cccc(Nc2nc(NCC3CCCO3)c3ccccc3n2)c1 (configuration not stated) | 4.68 µM
Cc1ccc(-n2c(=O)[nH]cc(C(=O)Nc3ccc4c(c3)OCCO4)c2=O)cc1C | 26.9 µM
N#Cc1nc(Cc2ccccc2)oc1NCc1ccccc1Cl | 4.79 µM
CCCCCn1c(-c2ccco2)nc2nc3ccccc3nc21 | 84.8 µM
Fc1ccc(Br)cc1C1C=C(c2ccc(Br)s2)Nc2ncnn21 (configuration not stated) | 5.22 µM
Cc1cccc(C(C)(C)C)c1OCCn1ccnc1 | 11.8 µM
Cc1cc(=O)[nH]c(-n2nc(C)cc2C)n1 | 6.56 µM
CCc1c(O)nc(SCc2ccccc2)n(C(C)CC)c1=O (configuration not stated) | 4.28 µM

Compound | IC50
O=C(NCCc1ccccc1)c1nc2c(nnn2Cc2ccccc2Cl)c(=O)[nH]1 | 4.65 µM
Cn1c(CSc2nnc(SCc3ccccc3)s2)nc2ccccc21 | 22.5 µM
Cc1ccc(C)c(N2CCN(C(=O)c3ccccc3Br)CC2)c1 | 11.2 µM
Cc1cc(N2CCN(c3ccccc3)CC2)nc(-n2nc(C)cc2C)n1 | 7.6 µM
O=C(NCc1ccc2c(c1)OCO2)c1ccc(COc2cccc(Cl)c2)o1 | 7.25 µM
Cc1cccc(NC(=O)c2cc3n(n2)C(C(F)(F)F)CC(c2ccc4c(c2)OCO4)N3)c1 (configuration not stated) | 6.87 µM
CCOC(=O)Cc1c(C)nc2c(-c3cccc(Br)c3)c[nH]n2c1=O | 0.17 µM
COc1ccc2c(-c3ccccc3)cc(N3CCOCC3)nc2c1 | 17.9 µM
Cc1ccc(Cl)cc1N1CCN(Cc2nnnn2Cc2ccco2)CC1 | 17.6 µM
COc1ccc2c(c1)CCc1c(C(=O)N3CCc4ccccc4C3)noc1-2 | 5.76 µM
O=C(c1cccs1)N(Cc1nc2sc3c(c2c(=O)[nH]1)CCCC3)C1CCCC1 | 9.95 µM
N=c1c2c(-c3ccccc3)c(-c3ccccc3)n(Cc3ccco3)c2ncn1Cc1ccco1 | 4.32 µM
O=C(c1ccco1)N1CCN(c2ncnc3c2[nH]c2ccc(Br)cc23)CC1 | 44.5 µM
O=c1[nH]c2ccc(S(=O)(=O)N3CCN(c4ccccc4F)CC3)cc2s1 | 57 µM
CCN(CC)S(=O)(=O)c1ccc2[nH]cc(C(=O)NCCC3=CCCCC3)c(=O)c2c1 | 5.15 µM
CC(C)(C)c1ccc(C(=O)CCCSC2=C(C#N)C(c3ccco3)C3=C(CCCC3=O)N2)cc1 (configuration not stated) | 1.77 µM
COc1ccc(OC)c(Nc2nc(-c3cccs3)cs2)c1 | 28.2 µM
c1ccc(CC2CCN(Cc3nc(-c4ccccc4)no3)CC2)cc1 | 13.4 µM
O=C(CCCOc1ccc(Cl)cc1Cl)N1CCN(c2ccccn2)CC1 | 6.04 µM
CCOC(=O)C1Cn2c(nc3c(c2=O)C(C)(CC)Cc2ccccc2-3)S1 (configuration not stated) | 24.2 µM
N#Cc1c(/N=C/c2ccco2)oc(-c2ccccc2)c1-c1ccccc1 | 6.78 µM
CC(C)C(c1nnnn1C1CCCC1)N1c2ccccc2CC1C (configuration not stated) | 20.8 µM
O=C(c1ccc(COc2ccccc2Br)o1)N1CCCCCC1 | 98.8 µM

Compound | IC50
CCOc1ccc(NS(=O)(=O)c2ccc(SC)cc2)cc1 | 6.84 µM
COc1ccc(-n2c(C)cc(C(=O)COC(=O)Cn3cnc4ccccc43)c2C)cc1 | 3.33 µM
CSc1nc2ccc(NS(=O)(=O)c3ccc4c(c3)OCCO4)cc2s1 | 2.88 µM
Cc1cccc(-c2noc(CN(C(=O)c3ccc(Br)o3)C(C)C)n2)c1 | 11.8 µM
CCOc1ccc(S(=O)(=O)Nc2cc(Cl)ccc2O)cc1 | 9.22 µM
Cn1cc(SCC(=O)Nc2nc3ccccc3s2)c2ccccc21 | 9.23 µM
CCc1c(C)nc2cc(-c3cc(OC)cc(OC)c3)nn2c1N1CCCC1 | 25.5 µM
O=S(=O)(Nc1nc2ccccc2nc1NCc1ccco1)c1cccs1 | 8.75 µM
CCC(C)(C)n1nnnc1C(c1cc2ccc(C)cc2[nH]c1=O)N(Cc1cccnc1)Cc1ccco1 (configuration not stated) | 15.2 µM
O=C(Nc1ccc(Cl)cc1)N1CCC(c2nc(-c3cccs3)no2)CC1 | 6.4 µM
CCn1c2ccccc2c2cc(C3C(C#N)=C(N)Oc4n[nH]c(COC)c43)ccc21 (configuration not stated) | 22.7 µM
COc1cccc2sc(Nc3nc(-c4ccccn4)cs3)nc12 | 1.79 µM
CC(C)(C)n1nnnc1C(c1cccs1)N1CCCc2ccccc21 (configuration not stated) | 13.6 µM
Cc1cc(C)cc(-n2ccnc2SCC(=O)Nc2ccc3c(c2)OCCO3)c1 | 28.1 µM
CCn1cc(C(=O)OC(C)C(=O)Nc2c(C)n(C)n(-c3ccccc3)c2=O)c(=O)c2ccc(C)nc21 (configuration not stated) | 12.7 µM
CCN(c1cccc(C(F)(F)F)c1)S(=O)(=O)c1ccc2c(c1)CCN2C(=O)C1CC1 | 50.9 µM
COc1ccc(-n2c(C)nc3c(cnn3-c3ccc(Cl)cc3)c2=O)cc1 | 20.9 µM
COC(=O)C1=C(CSc2nc3ccccc3o2)NC(=O)NC1c1cc(C)ccc1C (configuration not stated) | 13 µM
CN(C)c1nc(SCCOC(=O)Nc2ccccc2)nc(N(C)C)n1 | 12 µM
CCCOC(=O)c1ccc(Oc2cn[nH]c2-c2ccc(OCC)cc2O)cc1 | 13.6 µM
